# Sampled rows, rich in hits. Any-hit rate of the full collection: about 1.9%.
# RAD52 inh: inhibitors of human RAD52 DNA annealing | P43351 | recombinant RAD52 DNA annealing, FRET fluorescence | inhibition, % at 18.7 µM | 360,000 tested, 0.46% active;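 active means every replicate showing at least 50% inhibition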
# Target sequence (P43351 whole entry, looked up): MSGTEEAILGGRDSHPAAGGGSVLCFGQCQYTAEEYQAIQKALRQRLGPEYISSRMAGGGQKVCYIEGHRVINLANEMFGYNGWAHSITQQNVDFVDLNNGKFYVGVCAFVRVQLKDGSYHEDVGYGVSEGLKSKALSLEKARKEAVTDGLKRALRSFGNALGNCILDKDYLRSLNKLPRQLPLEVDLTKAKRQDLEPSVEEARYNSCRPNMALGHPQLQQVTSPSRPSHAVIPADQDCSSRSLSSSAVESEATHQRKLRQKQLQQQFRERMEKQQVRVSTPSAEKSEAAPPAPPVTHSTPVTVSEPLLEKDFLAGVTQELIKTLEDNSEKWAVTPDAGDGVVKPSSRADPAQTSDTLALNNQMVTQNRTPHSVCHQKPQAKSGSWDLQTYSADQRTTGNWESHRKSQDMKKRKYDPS
# RAD54 inh: blocks human RAD54 Holliday junction branch migration; inhibition, % at 10.4 µM; FAM/BHQ fluorescence; Q92698; AID 602329; 360,000 tested, 0.14% active;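 active means mean normalized replicate activity at least 40 and at least half of replicates scoring 40 or more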;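 further: 0% = median of neutral control wells and 100% = median of positive control wells; inhibitors cause a drop in the FAM fluorescence signal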
# Cneo AK release: Cryptococcus neoformans lysis via adenylate kinase release. C. neoformans lysis, adenylate kinase release luminescence, 4 h; normalised: neutral wells 0, clomiphene wells 100. lysis activity, % at 15 µM. 360,000 tested, 0.2% active;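 active means mean lysis activity across replicates of at least 80%, whatever share of replicates individually reach that level; inactive means mean lysis activity below 80%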
#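 Material: C. neoformans cells | Amount: Yeast cell density of 5 × 10^6 cells/mL | Medium: Fresh YPD growth medium | Dosing: Single dose | Times: Static 4 h at 37 °C with compound, 1 h detection | Detection: AK luminescence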
# Ecoli rRNA inh: selective bacterial rRNA inhibition in E. coli | E. coli WT GFP vs humanized-ribosome RFP mutants, fluorescence, 24 h; active compounds read low; DMSO median 0, no signal -100 | GFP signal change (wild-type ribosome), % (test concentration not listed) | 350,000 tested, 1.6% active | AID 720706;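 active means significant combined selectivity score with lowered wild-type GFP, culture density cut under 30%, mutant RFP and density less affected; inactive means any of these conditions unmet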
# PglD DTNB: blocks C. jejuni PglD acetyltransferase activity; purified PglD enzyme, DTNB colorimetric CoA detection; inhibition, % at 12.5 µM; 360,000 tested, 0.098% active; AID 602405; in the data active means inhibition above about 16%, passing the limit was not always enough
# An asterisk follows results filed as active; / = no result shown; ! = a repeat was not active.
SMILES,RAD52 inh,RAD54 inh,Cneo AK release,Ecoli rRNA inh,PglD DTNB
CCOC(=O)CCc1c(C)c2ccc(OC3CCCCC3=O)cc2oc1=O (configuration not stated),-12,-4,0,-21*,9
CNC[C@@H]1OCCCC[C@@H](C)Oc2ccc(NS(=O)(=O)c3ccc(Cl)cc3)cc2C(=O)N([C@H](C)CO)C[C@H]1C,-352,-6,100*,9,-2
O=C(NC1Cc2ccccc2C1)[C@@H]1[C@@H](CO)[C@@H]2Cn3c(cccc3=O)[C@H]1N2C(=O)CC1CC1,5,-3,-2,2,7
N#Cc1cccc(-c2ccc([C@@H]3[C@H]4CN(Cc5ccccc5F)CCCCN4[C@H]3CO)cc2)c1,14,28,4,-38,1
CCCNC(=O)C[C@@H]1C[C@@H]2c3cc(NS(=O)(=O)c4cccc(OC)c4)ccc3O[C@@H]2[C@@H](CO)O1,0,-4,-1,-2,2
Cc1[nH]c2ccccc2c1C(C[N+](=O)[O-])c1cccc(O)c1 (configuration not stated),-42,/,/,-33*,/
CN/C(=C/[N+](=O)[O-])NCCSCc1csc(CN(C)C)n1,-14,-8,0,/,-6
C[C@H](CO)N1C[C@H](C)[C@@H](CN(C)Cc2ccc3c(c2)OCO3)Oc2ccc(NC(=O)Nc3cccc4ccccc34)cc2CC1=O,55*,30,2,0,-6
O=C(O)Cc1ccc(Nc2cnn(C34CC5CC(CC(CC(=O)O)(C5)C3)C4)c(=O)c2Cl)cc1,-10,3,1,8,-8
O=C(CCCNC(=O)c1ccc(Cl)cc1)Nc1nccs1,-10,4,87*,3,2
CC(C)CCNC(=O)c1cccc(S(=O)(=O)N2CCc3ccccc32)c1,/,4,0,/,-1
COc1cccc(NS(=O)(=O)c2ccc3c(c2)N(C(C)=O)CCS3)c1,-14,3,3,0,-1
Cc1ccccc1Nc1nnc(SCC2CCCCO2)s1 (configuration not stated),-16,-6,-10,-22*,-5
COc1ccc(NC(=O)N2[C@@H]3CNC[C@H]2C3c2ccc(-c3ccccc3C)cc2)cc1 (some centres not stated),64*!,/,/,2,/
CNC(=O)C[C@H]1CC[C@@H]2[C@H](COc3ccc(NC(=O)c4cccs4)cc3C(=O)N2C)O1,/,-6,3,2,-1
CCCNC(=O)C[C@@H]1CC[C@H]2[C@@H](COc3ccc(NC(=O)NC(C)C)cc3C(=O)N2C)O1,0,-5,-1,-1,1
COCC(=O)Nc1ccc2c(c1)OC[C@@H](C)N(C(=O)COC)C[C@H](C)[C@H](OC)CN(C)C2=O,-6,-2,-1,2,0
Cc1cc2ccccc2nc1-c1ccccc1F,-4,/,/,-16*,/
C[C@@H]1CCCCO[C@@H](CN(C)Cc2ccc3c(c2)OCO3)[C@@H](C)CN([C@@H](C)CO)C(=O)c2cc(NS(=O)(=O)c3ccc(Cl)cc3)ccc2O1,58*!,0,-22,2,8
CN1CCCCN2[C@H](CO)[C@@H](c3ccc(/C=C/c4ccccc4)cc3)[C@H]2C1,53*,8,-3,3,-11
CC(=O)Nc1ccc2c(c1)C(=O)N(C)C[C@@H](C)[C@H](CN(C)C)O2,/,/,/,3,/
COc1ccc(-c2cc(-c3ccccc3O)[nH]n2)cc1OC,/,-2,-14,/,-2
C[C@@H]1CN([C@H](C)CO)S(=O)(=O)c2ccc(C#Cc3ccc(F)cc3)cc2O[C@@H]1CN(C)C(=O)CN(C)C,65*,5,1,-4,0
CN(C)CCN(Cc1ccco1)C(=O)c1cc2c(Cl)nc3ccccc3c2s1,20,/,/,-33*,/
O=C(O)c1cccc(NC(=O)c2ccccc2)c1,5,-13,-1,10,-4
SMILES,RAD52 inh,RAD54 inh,Cneo AK release,Ecoli rRNA inh,PglD DTNB
COc1cc2c(cc1OC)-c1cc3ccc4c(c3c[n+]1CC2)OCO4,-437,-11,1,76,-5
CO[C@H]1CN(C)C(=O)c2cc(NS(=O)(=O)CC(F)(F)F)ccc2OC[C@@H](C)N(Cc2cccnc2)C[C@@H]1C,0,2,88*,1,3
O=C(c1ccccn1)N1CC(=O)N2[C@H](C1)[C@H](c1ccc(C#CC3CCCC3)cc1)[C@@H]2CO,5,/,/,1,/
COc1ccc(NC(=O)Nc2ccc3c(c2)C(=O)N([C@H](C)CO)C[C@@H](C)[C@H](CN(C)Cc2ccccc2)OCCCC[C@@H](C)O3)cc1,69*,8,3,3,2
Cc1ccccc1-n1ncc2c(SCC(=O)N3c4ccccc4CC3C)ncnc21 (configuration not stated),-14,-11,2,-26*,/
CCC(=O)N(C)C[C@H]1Oc2cc(-c3ccccc3)ccc2S(=O)(=O)N([C@H](C)CO)C[C@H]1C,7,8,89*,-7,0
Cc1noc(C)c1NC(=O)N(C)C[C@H]1Oc2ccc(NC(=O)Cc3ccccc3)cc2CC(=O)N([C@@H](C)CO)C[C@@H]1C,77*,-8,0,3,-4
CC(=O)/C=C/c1ccccc1O,-10,0,0,22,1
CC(C)(C)c1ccc(C(=O)c2cn[nH]c2-c2ccccc2O)cc1,-14,-5,-6,-22*,-5
CN(C)C(=O)c1ccc(-c2ccccc2[C@@H]2[C@@H](C#N)N(C(=O)C3CC3)[C@@H]2CO)cc1,3,/,/,0,/
COCC(=O)N(C)C[C@H]1Oc2cc(C#CC3CCCC3)ccc2S(=O)(=O)N([C@@H](C)CO)C[C@H]1C,/,/,/,-1,/
Cc1ccc2c(c1)c(CC(=O)Nc1ccc(C)c(F)c1)c(C(=O)O)n2C,0,14,1,-24*,-3
Cc1ccccc1OCC(=O)Nc1ccccc1-c1ccccc1,-3,/,/,-38*,/
CCCNC(=O)C[C@@H]1CC[C@H]2[C@H](COc3ccc(NC(=O)C4CCOCC4)cc3C(=O)N2C)O1,-2,-2,-1,5,1
C[C@@H]1CN([C@H](C)CO)C(=O)c2cc(NS(=O)(=O)c3ccc(Cl)cc3)ccc2O[C@H]1CN(C)Cc1ccc(C(=O)Nc2ccccc2N)cc1,11,/,/,-6,/
COCC(=O)N(C)C[C@H]1Oc2ncc(-c3ccc(C)cc3)cc2C(=O)N([C@H](C)CO)C[C@@H]1C,6,4,0,2,1
COc1ccc2c3c(n(C)c2c1)[C@@H](CO)N(C(=O)Nc1ccccc1F)CC31CCN(C(=O)c2ccccc2)CC1,/,/,/,-6,/
C[C@@H]1CCCCO[C@@H](CN(C)C(=O)c2ccncc2)[C@H](C)CN([C@H](C)CO)C(=O)c2cc(NC(=O)Cc3ccccc3)ccc2O1,11,-7,0,2,-2
COc1cc(/C=N/NC(=O)c2cc(-c3ccc4c(c3)OCO4)n[nH]2)ccc1O,-8,/,/,-26*,/
COc1ccccc1C(=O)Nc1ccc2c(c1)C(=O)N(C)[C@@H]1CC[C@@H](CC(=O)NCc3ccc(Cl)c(Cl)c3)O[C@@H]1CO2,-6,0,2,-4,0
CC(C)NC(=O)Nc1ccc2c(c1)CC(=O)N([C@H](C)CO)C[C@H](C)[C@H](CN(C)S(=O)(=O)c1ccc(Cl)cc1)O2,6,7,89*,-3,0
